Compound activity from PubChem.
In the library only some 2% were active in any assay of this set; here they are far more common.
STEP inh: STEP (human) phosphatase inhibition; inhibition, % at 20 µM; P54829; recombinant STEP, OMFP fluorogenic substrate, fluorescence; actives 0.25% (n = 360,000);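 active means inhibition at 20 µM, scaled per plate between control wells, above about 37%, limit read from the data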
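Material: STEP (striatal-enriched tyrosine phosphatase) enzyme, cell-free; Compound dosing: 20 µM single dose in 1% DMSO; Technique: fluorescence read at 480 nm ex / 540 nm em; Times: reaction 20 min, ambient temperature; Medium: 50 mM Bis-Tris pH 6.0 with 2.5 mM DTT and 0.005% Tween 20; Also added: OMFP at 25 µM.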
DNMT1 inh: DNMT1 (human) enzyme inhibition; actives 0.83% (n = 360,000); AID 588458; inhibition (reported as % activation of signal), % at 10 µM; DNMT1 molecular beacon, Hinp1I cleavage, fluorescence; P26358; in the data active means inhibition above about 50%
LMPTP inh: blocks human LMPTP phosphatase | AID 651560 | inhibition, % at 20 µM | actives 0.22% (n = 360,000) | recombinant LMPTP-A, OMFP fluorogenic substrate, fluorescence intensity;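 active means compounds that cut the enzyme signal by at least half of the control window in the single-dose screen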
Target sequence (P24666 whole entry, looked up): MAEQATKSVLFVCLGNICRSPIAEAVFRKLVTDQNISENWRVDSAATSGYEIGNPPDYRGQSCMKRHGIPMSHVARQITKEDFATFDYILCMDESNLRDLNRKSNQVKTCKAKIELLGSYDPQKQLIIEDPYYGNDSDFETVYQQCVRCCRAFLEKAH
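Test system: LMPTP-A, protein tyrosine phosphatase of low molecular weight; Input: 0.625 nM enzyme; Incubation: 50 min dark incubation at room temperature; Signal: endpoint fluorescence intensity from OMFP dephosphorylation; Read-out basis: % inhibition versus control wells.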
CSN inh: CSN deneddylation inhibition. inhibition, % at 12.5 µM. actives 0.38% (n = 360,000). Purified CSN, SCF-Nedd8-OG deneddylation, fluorescence polarization;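 active means pattern-corrected inhibition above about 35%, with an unprinted fluorescence ratio check between 0.5 and 1.5, limit read from the data, passing the limit was not always enough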
Target sequence (Q92905 whole entry, looked up, one chain of several): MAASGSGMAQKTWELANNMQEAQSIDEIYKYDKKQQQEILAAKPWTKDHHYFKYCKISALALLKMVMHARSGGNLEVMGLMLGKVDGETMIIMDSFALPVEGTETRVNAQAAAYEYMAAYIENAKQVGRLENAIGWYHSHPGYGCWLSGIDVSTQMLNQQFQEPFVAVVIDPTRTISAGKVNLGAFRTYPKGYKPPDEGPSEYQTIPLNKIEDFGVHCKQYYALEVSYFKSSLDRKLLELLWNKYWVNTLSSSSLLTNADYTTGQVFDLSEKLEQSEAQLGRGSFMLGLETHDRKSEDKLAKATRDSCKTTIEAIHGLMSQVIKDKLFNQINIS
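Assay system: purified human Csn5 enzyme expressed in HEK293T cells; Input: 0.24 nM Csn5 enzyme, final concentration; Reagent: 10 nM SCFSkp2-Nedd8OG; Compound dosing: 12.5 µM single point; Times: reaction 90 min, room temperature; Technique: fluorescence polarization readout.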
Scp-1 inhibitor: Scp-1 (human) phosphatase inhibition; Q9GZU7; Recombinant Scp1, phosphopeptide, malachite green phosphate absorbance; inhibition, % at 20 µM; actives 0.88% (n = 340,000);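 active means inhibition above about 50% at 20 µM, limit read from the data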
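Test system: SCP-1 phosphatase catalytic domain, residues 76-261 | Compound dosing: One concentration, 20 µM, with 1.0% DMSO | Schedule: 45 min room-temperature reaction, 5 min colour, 30 min stabiliser | Detection: Absorbance at 630 nm | Read-out basis: % inhibition of SCP-1 phosphate liberation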
SUMO1-SIM PPI: alters human SUMO1 binding to SIM partners; actives 0.33% (n = 360,000); SUMO1 binding to a labelled peptide, TR-FRET, 1 h; P63165; inhibition, % at 20 µM; in the data active means inhibition above about 37%
Target sequence (P63165 whole entry, looked up): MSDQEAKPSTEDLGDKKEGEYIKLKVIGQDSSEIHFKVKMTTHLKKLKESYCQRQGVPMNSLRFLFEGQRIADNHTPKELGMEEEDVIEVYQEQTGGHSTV
Hits are given with their value; . = inactive; / = no result shown; ! = not active in a repeat.

SMILES	STEP inh	DNMT1 inh	LMPTP inh	CSN inh	Scp-1 inhibitor	SUMO1-SIM PPI
C=CCn1c(=O)/c(=C/c2ccc(C)o2)s/c1=C(/C#N)C(=O)c1ccccc1	.	.	.	45	.	.
O=c1[nH]c(Nc2ccccc2Cl)cc2ccccc12	.	85	.	.	.	.
CCOc1cccc(/C=N/NC(=O)c2cc(C3CC3)[nH]n2)c1O	.	.	.	.	.	.
CCCN1CCc2c(sc(NC(=S)NC(=O)c3ccccc3)c2C#N)C1	.	.	59	.	.	.
Cc1cccc(OCC(=O)Nc2ccccc2N2CCCCC2)c1	.	.	.	.	.	41
O=C(COC(=O)c1ccc(CO)cc1)Nc1ccc2ccccc2c1	.	.	.	.	.	.
Oc1[nH]c2ccccc2c1N=Nc1ccccc1Cl	.	54	.	.	.	.
CCCCN1C=C(C(=O)OC)C(c2ccccc2Cl)C(C(=O)OC)=C1	.	.	.	.	.	46
Cc1ccc2nc(SCC(=O)Nc3ccc(Cl)cc3)nc(=O)n2c1	.	.	.	.	.	86
CCOC(=O)NC(NC(=O)OCC)C(=O)c1ccc(F)cc1	.	.	.	.	102	.
O=C(/C=C(/c1ccc(Cl)cc1)n1cncn1)c1ccccc1	.	.	.	.	.	.
COc1ccccc1NC(=S)N(CCCN1CCOCC1)Cc1cn(C)c2ccccc12	.	.	.	.	.	.
O=C(NNC(=O)c1ccccc1F)c1ccc2nc[nH]c2c1	.	.	.	.	.	.
COc1ccc2cc3[n+](cc2c1O)CCc1cc2c(cc1-3)OCO2	/	/	64	.	/	.
CCOC(=O)C1=CN(Cc2cccc(F)c2)S(=O)(=O)N(C)C1c1ccccc1 (stereo not drawn)	.	.	.	103.2	.	.
Cc1ccc(-n2c(C)cc(/C=N/Nc3ccc([N+](=O)[O-])cn3)c2C)cc1	.	.	.	.	102	.
Cc1cccc(CNc2ccc(S(=O)(=O)N3CCCCC3)cc2)c1	.	.	.	62	.	.
COCCNc1nc(NCc2cccc(OC)c2OC)c2sccc2n1	.	.	62	.	/	.
CC(=O)Oc1ccc(C(=O)Nc2cccc(C(=O)NC(C)(C)C)c2)cc1	.	.	.	.	.	.
CC1=Nc2ccc3ccccc3c2C1(C)C	.	.	.	35.5	.	.
Cc1ccc(C2(C)NC(=O)N(CC(=O)Nc3ccc4[nH]c(=O)[nH]c4c3)C2=O)cc1 (stereo not drawn)	.	.	.	.	.	72
Nc1ccn(Cc2ccc(F)cc2)n1	.	.	.	.	.	76
O=[N+]([O-])c1c(Nc2ccc(O)cc2)cc(Cl)c2nonc12	49	.	.	.	.	.
C(=Cc1nc2ccccc2o1)c1ccc2c(c1)OCO2	.	.	.	.	/	.
COc1cccc(CNc2ccc(S(=O)(=O)N3CCCC3)cn2)c1	.	.	.	.	.	.
SMILES	STEP inh	DNMT1 inh	LMPTP inh	CSN inh	Scp-1 inhibitor	SUMO1-SIM PPI
CC1CCN(S(=O)(=O)c2ccc(NC(=O)[C@@H]3CCCN3C(=O)c3cccs3)cc2)CC1	.	.	.	.	.	.
CC1CCc2c(sc(NC(=O)CSc3nnc(-c4ccccc4)o3)c2C#N)C1 (stereo not drawn)	.	.	65	.	.	.
CN(C)N1C(N)=C(C#N)C(c2ccc3c(c2)OCO3)C2=C1CC(C)(C)CC2=O (stereo not drawn)	.	.	.	.	.	.
O=C(CCCN1C(=O)/C(=C\c2cccs2)SC1=S)Nc1ccccc1O	.	.	.	.	/	.
CC1Cc2ccccc2N1C(=S)NC(=O)C1(C)CC1(Cl)Cl (stereo not drawn)	.	.	.	.	50	.
CCn1c(/C=C/N(C)c2ccccc2)[n+](CC)c2ccc(Cl)cc21	.	.	.	.	74	.
C(C#CCCCCCCCCC[n+]1ccccc1)#CCCCCCCCCC[n+]1ccccc1	.	.	.	35!	.	.
COCCNc1nc(NCc2ccc(C)cc2C)c2sccc2n1	.	.	59	.	/	.
COc1cccc(/C=N/NC(=O)CSc2ccccc2C)c1OC	.	.	.	.	.	.
CCCCOc1cccc(C(=O)O)c1	.	.	.	.	.	.
CCOC(=O)C1CCC/C1=N\NC(=O)CN(c1cc(OC)ccc1OC)S(=O)(=O)c1ccccc1 (stereo not drawn)	.	.	.	.	.	.
CNC(=O)COC(=O)c1c2c(nc3ccccc13)CCC2	.	.	.	.	.	.
CC1CC(C)(C)CC2(C1)NC(=O)N(CC(=O)Nc1ccc3[nH]c(=O)[nH]c3c1)C2=O (stereo not drawn)	.	.	.	73	.	.
O=C(CCNS(=O)(=O)c1ccccc1)NNC(=O)C1COc2ccccc2O1 (stereo not drawn)	.	.	.	.	.	.
CO/N=C(/C(=O)N[C@@H]1C(=O)N2C(C(=O)O)=CCS[C@H]12)c1cnc(N)s1	78	98	.	.	/	106
NC(=O)c1ccc(NC(=O)COc2ccc(-n3cnnn3)cc2)cc1	.	.	.	.	.	.
CCO/C(C)=N/Oc1cnc2ccccc2c1	.	.	.	.	/	.
COc1ccc(CCN(Cc2ccccn2)C(=S)Nc2cccc(C)c2)cc1OC	.	.	.	.	.	.
COc1ccc2c(c1)c(=O)oc1cc(OCC(=O)N3CCC(C)CC3)ccc12	.	62.9	.	.	77.1	.
CCCCC(CC)C1OCC(C[N+]2(C)CCOCC2)O1 (stereo not drawn)	.	.	.	.	.	.
CN1CCN(CCCNC(=O)Nc2ccc([N+](=O)[O-])cc2)CC1	.	.	.	.	.	.
Nc1c(C(=O)NC2CC2)sc2nc3c(c(-c4ccco4)c12)CC/C3=C/c1ccco1	.	91	71	.	84	95
COc1ccc(S(=O)(=O)NCc2cccnc2)cc1NC(=O)c1ccccc1C	.	53	.	.	.	.
Cc1c(CC(=O)NCCCC(=O)O)c(=O)oc2cc3oc4c(c3cc12)CCCC4	.	.	.	.	.	.
COc1cc(/C=C2\SC(=S)N(c3cccnc3)C2=O)ccc1O	.	57	.	.	.	109
O=C(O)c1ccccc1NS(=O)(=O)c1ccc(NN=Cc2cccc(Cl)c2)c([N+](=O)[O-])c1	.	.	83	.	.	.
